According to ChEMBL document CHEMBL1156638, “Antibacterial cannabinoids from Cannabis sativa: a structure-activity study” (2008):
Converted amounts (≈) assume the structure as drawn.

What was measured:
Format in all cases: functional
[1] = test system: Staphylococcus aureus; assay: Antibacterial activity against […] Staphylococcus aureus SA1199B after 18 hrs
In short: (§1)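 Broth microdilution in Mueller-Hinton broth adjusted to 20 mg/L Ca2+ and 10 mg/L Mg2+. Overnight cultures diluted in 0.9% saline to 5 ×10^5 cfu against a MacFarland standard. Compounds serially diluted twofold, inoculum added, incubated 37 °C for 18 h. DMSO (3.125%) control included. MIC taken as lowest concentration with no visible growth, done in duplicate. MTT (5 mg/mL methanolic) used.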

[2] = test system: Staphylococcus aureus; assay: Antibacterial activity against macrolide-resistant Staphylococcus aureus RN4220 after 18 hrs; details: RN4220, 18 h; in short: as §1
[3] = test system: Staphylococcus aureus; assay: Antibacterial activity against tetracycline-resistant Staphylococcus aureus XU212 after 18 hrs; details: XU212, 18 h; in short: as §1
[4] = test system: Staphylococcus aureus; assay: Antibacterial activity against […] Staphylococcus aureus ATCC 25923 after 18 hrs; details: ATCC 25923, 18 h; in short: as §1
[5] = test system: Staphylococcus aureus; assay: Antibacterial activity against epidemic methicillin-resistant Staphylococcus aureus 15 after 18 hrs; in short: as §1
[6] = test system: Staphylococcus aureus; assay: Antibacterial activity against epidemic methicillin-resistant Staphylococcus aureus 16 after 18 hrs; in short: as §1

Compound | MIC [1] | MIC [2] | MIC [3] | MIC [4] | MIC [5] | MIC [6]
CCCCCc1cc(O)c(C/C=C(\C)CCC(O)C(C)(C)O)c(O)c1 (configuration not stated) [CARMAGEROL] | 32 µg/mL (≈ 91.3 µM) | 32 µg/mL (≈ 91.3 µM) | 16 µg/mL (≈ 45.6 µM) | 16 µg/mL (≈ 45.6 µM) | 16 µg/mL (≈ 45.6 µM) | 32 µg/mL (≈ 91.3 µM)
CCn1cc(C(=O)O)c(=O)c2cc(F)c(N3CCNCC3)cc21 [NORFLOXACIN] | 32 µg/mL (≈ 100 µM) | 1 µg/mL (≈ 3.13 µM) | 4 µg/mL (≈ 12.5 µM) | 1 µg/mL (≈ 3.13 µM) | 0.5 µg/mL (≈ 1.57 µM) | 128 µg/mL (≈ 401 µM)
C=C(C)[C@@H]1CCC(C)=C[C@H]1c1c(O)cc(CCCCC)cc1OC | > 128 µg/mL | > 128 µg/mL | > 128 µg/mL | > 128 µg/mL | > 128 µg/mL | > 128 µg/mL
CCCCCc1cc(O)c(C/C=C(\C)CCC=C(C)C)c(OC)c1 | > 128 µg/mL | > 128 µg/mL | > 128 µg/mL | > 128 µg/mL | > 128 µg/mL | > 128 µg/mL
CCCCCc1cc(O)cc(O)c1C/C=C(\C)CCC=C(C)C | 2 µg/mL (≈ 6.32 µM) | 1 µg/mL (≈ 3.16 µM) | 0.5 µg/mL (≈ 1.58 µM) | 1 µg/mL (≈ 3.16 µM) | 2 µg/mL (≈ 6.32 µM) | –
CCCCCc1cc(O)c(C/C=C(\C)CCC=C(C)C)c(O)c1 [CANNABIGEROL] | 1 µg/mL (≈ 3.16 µM) | 1 µg/mL (≈ 3.16 µM) | 1 µg/mL (≈ 3.16 µM) | 1 µg/mL (≈ 3.16 µM) | 2 µg/mL (≈ 6.32 µM) | 1 µg/mL (≈ 3.16 µM)
C=C(C)[C@@H]1CCC(C)=C[C@H]1c1c(O)cc(CCCCC)c(C(=O)O)c1O [CANNABIDIOLIC ACID] | 2 µg/mL (≈ 5.58 µM) | 2 µg/mL (≈ 5.58 µM) | 2 µg/mL (≈ 5.58 µM) | 2 µg/mL (≈ 5.58 µM) | 2 µg/mL (≈ 5.58 µM) | 2 µg/mL (≈ 5.58 µM)
CCCCCc1cc(O)c(C/C=C(\C)CCC=C(C)C)c(O)c1C(=O)OC | 64 µg/mL (≈ 171 µM) | – | 64 µg/mL (≈ 171 µM) | – | – | –
C=C(C)[C@@H]1CCC(C)=C[C@H]1c1c(O)cc(CCCCC)cc1O [CANNABIDIOL] | 1 µg/mL (≈ 3.18 µM) | 1 µg/mL (≈ 3.18 µM) | 1 µg/mL (≈ 3.18 µM) | 0.5 µg/mL (≈ 1.59 µM) | 1 µg/mL (≈ 3.18 µM) | 1 µg/mL (≈ 3.18 µM)
CCCCCc1cc(O)c2c(c1)OC(C)(CCC=C(C)C)C=C2 (configuration not stated) [CANNABICHROMENE] | 2 µg/mL (≈ 6.36 µM) | 2 µg/mL (≈ 6.36 µM) | 1 µg/mL (≈ 3.18 µM) | 2 µg/mL (≈ 6.36 µM) | 2 µg/mL (≈ 6.36 µM) | 2 µg/mL (≈ 6.36 µM)
C=C(C)C1CCC(C)=CC1c1c(CCCCC)cc(O)c([C@@H]2C=C(C)CC[C@H]2C(=C)C)c1O (some centres not stated) | > 128 µg/mL | > 128 µg/mL | > 128 µg/mL | > 128 µg/mL | > 128 µg/mL | > 128 µg/mL
C=C(C)[C@@H]1CCC(C)=C[C@H]1c1c(O)cc(CCCCC)c(C(=O)OC)c1O | > 128 µg/mL | > 128 µg/mL | > 128 µg/mL | > 128 µg/mL | > 128 µg/mL | > 128 µg/mL
CC[C@H]1OC(=O)[C@H](C)[C@@H](O[C@H]2C[C@@](C)(OC)[C@@H](O)[C@H](C)O2)[C@H](C)[C@@H](O[C@@H]2O[C@H](C)C[C@H](N(C)C)[C@H]2O)[C@](C)(O)C[C@@H](C)C(=O)[C@H](C)[C@@H](O)[C@]1(C)O [ERYTHROMYCIN] | 0.25 µg/mL (≈ 0.341 µM) | 64 µg/mL (≈ 87.2 µM) | > 128 µg/mL | 0.25 µg/mL (≈ 0.341 µM) | > 128 µg/mL | > 128 µg/mL
C=C(C)[C@@H]1CCC(C)=C[C@H]1c1c(O)cc(CCCCC)c(C(=O)OCCc2ccccc2)c1O | > 128 µg/mL | > 128 µg/mL | > 128 µg/mL | > 128 µg/mL | > 128 µg/mL | > 128 µg/mL
CCCCCc1cc(OC)c(C/C=C(\C)CCC=C(C)C)c(OC)c1 | > 128 µg/mL | > 128 µg/mL | > 128 µg/mL | > 128 µg/mL | > 128 µg/mL | > 128 µg/mL
CCCCCc1cc(OC(C)=O)c(C/C=C(\C)CCC=C(C)C)c(OC(C)=O)c1 | > 128 µg/mL | > 128 µg/mL | > 128 µg/mL | > 128 µg/mL | > 128 µg/mL | > 128 µg/mL
C=C(C)[C@@H]1CCC(C)=C[C@H]1c1c(O)cc(O)cc1CCCCC | 1 µg/mL (≈ 3.18 µM) | 1 µg/mL (≈ 3.18 µM) | 1 µg/mL (≈ 3.18 µM) | 1 µg/mL (≈ 3.18 µM) | 1 µg/mL (≈ 3.18 µM) | 1 µg/mL (≈ 3.18 µM)
CN(C)[C@@H]1C(O)=C(C(N)=O)C(=O)[C@@]2(O)C(O)=C3C(=O)c4c(O)cccc4[C@@](C)(O)[C@H]3C[C@@H]12 [TETRACYCLINE] | 0.25 µg/mL (≈ 0.563 µM) | 0.25 µg/mL (≈ 0.563 µM) | 128 µg/mL (≈ 288 µM) | 0.25 µg/mL (≈ 0.563 µM) | 0.125 µg/mL (≈ 0.281 µM) | 0.125 µg/mL (≈ 0.281 µM)
C=C(C)[C@@H]1CCC(C)=C[C@H]1c1c(OC(C)=O)cc(CCCCC)cc1OC(C)=O | > 128 µg/mL | > 128 µg/mL | > 128 µg/mL | > 128 µg/mL | > 128 µg/mL | > 128 µg/mL
CCCCCc1cc2c(c(O)c1C(=O)O)[C@@H]1C=C(C)CC[C@H]1C(C)(C)O2 [DELTA9-TETRAHYDROCANNABINOLIC ACID A] | 8 µg/mL (≈ 22.3 µM) | 4 µg/mL (≈ 11.2 µM) | 8 µg/mL (≈ 22.3 µM) | 4 µg/mL (≈ 11.2 µM) | 8 µg/mL (≈ 22.3 µM) | 4 µg/mL (≈ 11.2 µM)
CCCCCc1cc(O)c(C/C=C(\C)CCC=C(C)C)c(O)c1C(=O)OCCc1ccccc1 | > 128 µg/mL | > 128 µg/mL | > 128 µg/mL | > 128 µg/mL | > 128 µg/mL | > 128 µg/mL
CCCCCc1cc(O)c2c(c1)OC(C)(C)c1ccc(C)cc1-2 [CANNABINOL] | 1 µg/mL (≈ 3.22 µM) | 1 µg/mL (≈ 3.22 µM) | 1 µg/mL (≈ 3.22 µM) | 1 µg/mL (≈ 3.22 µM) | 1 µg/mL (≈ 3.22 µM) | –
CCCCCc1cc(O)c(C/C=C(\C)CCC=C(C)C)c(O)c1C(=O)O [CANNABIGEROLIC ACID] | 4 µg/mL (≈ 11.1 µM) | 2 µg/mL (≈ 5.55 µM) | 4 µg/mL (≈ 11.1 µM) | 4 µg/mL (≈ 11.1 µM) | 2 µg/mL (≈ 5.55 µM) | 4 µg/mL (≈ 11.1 µM)
Oc1cccc(O)c1 [RESORCINOL] | > 256 µg/mL | > 256 µg/mL | > 256 µg/mL | > 256 µg/mL | > 256 µg/mL | > 256 µg/mL
Cc1onc(-c2ccccc2)c1C(=O)N[C@@H]1C(=O)N2[C@@H]1SC(C)(C)[C@@H]2C(=O)O [OXACILLIN] | 0.25 µg/mL (≈ 0.623 µM) | 0.25 µg/mL (≈ 0.623 µM) | 128 µg/mL (≈ 319 µM) | 0.125 µg/mL (≈ 0.311 µM) | 32 µg/mL (≈ 79.7 µM) | > 128 µg/mL
CCCCCc1cc(O)cc(O)c1 [WHILE OLIVETOL] | 64 µg/mL (≈ 355 µM) | 64 µg/mL (≈ 355 µM) | 64 µg/mL (≈ 355 µM) | 128 µg/mL (≈ 710 µM) | 64 µg/mL (≈ 355 µM) | 64 µg/mL (≈ 355 µM)
CCCCCc1cc(O)c2c(c1)OC(C)(C)[C@@H]1CCC(C)=C[C@@H]21 [DRONABINOL] | 2 µg/mL (≈ 6.36 µM) | 1 µg/mL (≈ 3.18 µM) | 1 µg/mL (≈ 3.18 µM) | 1 µg/mL (≈ 3.18 µM) | 2 µg/mL (≈ 6.36 µM) | 0.5 µg/mL (≈ 1.59 µM)
C=C(C)[C@@H]1CCC(C)=C[C@H]1c1c(OC)cc(CCCCC)cc1OC | > 128 µg/mL | > 128 µg/mL | > 128 µg/mL | > 128 µg/mL | > 128 µg/mL | > 128 µg/mL
